Measured values reported in paper PMC7009771 (EFSA Journal, 2018).
In brackets after ≈: the same amount, converted by molar mass. Entries after “also recorded” stand apart in the source; their conditions may differ. Read-outs that look alike come from different tables or passages of the source.

Columns and labels:
[1] = carcinogenic potential; ref EC SCCS, 2012, EFSA ANS Panel, 2017; cited from earlier work
[2] = Nitrosation rate constant; conditions: pH 3.4; estimated from kDMA by correction for the pKa difference
[3] = tested on: bone marrow of Hsd:ICR (CD-1) mice; conditions: cited from earlier work; for maximum tolerated dose (MTD): range-finder, oral gavage, ref BioReliance, 2014
bone marrow of CD-1 mice = conditions: ref WIL Research (2013a), cited from earlier work
CD [Crl:CD(SD)] rats [4] = conditions: 28 days, gavage, rats males and females; ref Charles River (2013); cited from earlier work
Balb/c 3T3 cells = conditions: based on 3T3 NRU test; ref CeeTox, 2013; cited from earlier work
[5] = tested on: 67 receptor binding assays for G-protein coupled receptors (GPCRs), ion channels, nuclear receptors and transporters; conditions: significant = ≥ 50% inhibition or stimulation; 67 assays; ref Ricerca, 2012; cited from earlier work
CD [Crl:CD(SD)] rats [6] = conditions: 90 days, gavage, rats males and females; ref Charles River (2014); cited from earlier work
[7] = ref Senomyx, 2015, cited from earlier work
hERG ion channel = conditions: 10 μM; ref AVIVA, 2012; cited from earlier work
CD [Crl:CD(SD)] rats [8] = test: 90-day oral toxicity study in rats; assay type: in vivo
Method in brief: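 Candidate substance given by oral gavage to CD rats of both sexes for 13 weeks at up to 100 mg/kg bw per day, with doses chosen from a 28-day dietary range-finder. Margin of safety derived from the 90-day NOAEL against APET exposure estimates: chronic 3.8 (adult) or 9.5 (child) µg/kg bw per day, and acute 0.076 mg/kg bw for a 3-year-old child.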

[9] = tested on: human peripheral blood lymphocytes (HPBL); conditions: ref Nucro-Technics (2013b), cited from earlier work; for relative cell growth (RCG) (test vs. solvent control) / relative mitotic index (RMI) (test vs. solvent control): 3-h exposure without S9-mix
[10] = 24 h at 100°C, ref Senomyx, 2015, cited from earlier work
CYP2C19 [11] = conditions: human liver microsomes; ref Absorption Systems, 2013b; cited from earlier work
[12] = in vitro; ref CiToxLab, 2014; cited from earlier work
humans = conditions: 112 subjects completed, ref Harrison Research Laboratories, 2014a,b; cited from earlier work
[13] = tested on: Keratinocyte ARE-Reporter Cell Line KeratinoSens; conditions: in vitro; ref IIVS, 2013; cited from earlier work
[14] = heated for 24 h at 110°C; ref Senomyx, 2015; cited from earlier work
CYP2C19 [15] = conditions: 10 μM (~ […]), pooled human liver microsomes; ref Absorption Systems, 2013a; cited from earlier work
[16] = tested on: S. Typhimurium strains TA98, TA100, TA1535 and TA1537 and E. coli strain WP2 uvrA; conditions: up to 5,000 μg/plate, ref BioReliance (2013a), cited from earlier work; for Bacterial reverse mutation result: plate incorporation, with and without metabolic activation
[17] = tested on: human peripheral blood lymphocytes (HPBL); conditions: ref BioReliance (2013b), cited from earlier work; for Chromosome aberration result (structural aberrations): 4 + 16 h in the absence of S9-mix
[18] = 3-h exposure with S9-mix, 1.3 μg/mL
[19] = 3-h exposure with S9-mix, 2.5 μg/mL
[20] = 3-h exposure with S9-mix, 5.0 μg/mL
[21] = 20-h exposure without S9, 23 μg/mL
[22] = 20-h exposure without S9, 39 μg/mL
[23] = 20-h exposure without S9, 65 μg/mL
[24] = 20-h exposure without S9, 110 μg/mL

Which BMDL10 [1] does the source give for `CN(C)N=O` [DMNA, dimethylnitrosamine] here?
Its BMDL10 is 27 μg/kg bw per day.

Which “rate constant of nitrosation (kM179), estimated” value [2] does the source give for `c1csc(CNc2cc[nH]n2)c1` [M179, N‐(thiophen‐2‐ylmethyl)‐1H‐pyrazol‐3‐amine] here?
The value was 0.0017 × 10^−4 M^−2s^−1.

Which results are given for `O=S(=O)(O)O.c1csc(CNc2cc[nH]n2)c1.c1csc(CNc2cc[nH]n2)c1` [S2312, hemisulfate salt of N‐(thiophen‐2‐ylmethyl)‐1H‐pyrazol‐3‐amine]?
clinical signs observed ([3]; mice, 125-1,000 mg/kg bw per day, gavage, ref BioReliance (2014)): piloerection (at all dose levels), lethargy (at 500 and 1,000 mg/kg bw per day), prostration, irregular breathing and crusty eyes (at 1,000 mg/kg bw per day in female mice); mortality ([3]; mice, any dose level up to 1,000 mg/kg bw per day, ref BioReliance (2014)): No mortality; maximum tolerated dose (MTD) ([3]; female mice): 1,000 mg/kg bw per day; maximum tolerated dose (MTD) ([3]; male mice): 500 mg/kg bw per day

Which “frequency of MNPCEs, positive control” value (bone marrow of CD-1 mice; positive control, 60 mg/kg bw per day) does the source give for `O=P1(N(CCCl)CCCl)NCCCO1` (stereo not shown) [CP, Cyclophosphamide monohydrate, reference compound] here?
The value was “statistically significant increase”.

Which results are given for `Cc1ccc(OCC(=O)N(Cc2cccs2)c2ccn[nH]2)cc1` [FL‐no: 16.133, 2‐(4‐methylphenoxy)‐N‐(1H‐pyrazol‐3‐yl)‐N‐(thiophen‐2‐ylmethyl)acetamide]?
Result: NOEL (CD [Crl:CD(SD)] rats [4]): NOEL: ≥ 100 mg/kg bw per day; phototoxic potential (Panel conclusion) (Balb/c 3T3 cells): does not anticipate that [FL‐no: 16.133] has a phototoxic potential; responses in lead profiling receptor screen [5]: No significant responses; ratio PCEs/TE (bone marrow toxicity) vs vehicle control (bone marrow of CD-1 mice; CD-1 mice, 1,000-2,000 mg/kg bw per day): No decrease; Micronucleus assay result (incidence of MNPCEs) (bone marrow of CD-1 mice; CD-1 mice, gavage, 1,000, 1,500 and 2,000 mg/kg bw per day, three consecutive days): No statistically significant increases; also recorded: Negative; clinical signs of toxicity (bone marrow of CD-1 mice; CD-1 mice, gavage, up to 2,000 mg/kg bw per day): No clinical signs of toxicity; Result: NOEL (CD [Crl:CD(SD)] rats [6]): NOEL: ≥ 100 mg/kg bw per day; Solubility in ethanol ([7]; 95% ethanol): > 308 mM; Solubility in water ([7]; pH = 7): 0.12 mM (≈ 0.0393 mg/mL); Solubility in triacetine [7]: 40.47 mM (≈ 13.3 mg/mL); inhibition of hERG ion channel current (hERG ion channel): < 10%; Margin of safety (CD [Crl:CD(SD)] rats [8]; Adult, 90-day NOAEL 100 mg/kg bw per day vs chronic APET 3.8 μg/kg bw per day): 26,300; Margin of safety (CD [Crl:CD(SD)] rats [8]; Child, 90-day NOAEL 100 mg/kg bw per day vs chronic APET 9.5 μg/kg bw per day): 10,500; MoE, acute exposure (CD [Crl:CD(SD)] rats [8]; children, 90-day NOAEL vs maximum acute dietary exposure about 0.08 mg/kg bw): more than 1,000; relative cell growth (RCG) [9, 18]: 109%; relative mitotic index (RMI) [9, 18]: 61%; relative cell growth (RCG) [9, 19]: 100%; relative mitotic index (RMI) [9, 19]: 55%; relative cell growth (RCG) [9, 20]: 121%; relative mitotic index (RMI) [9, 20]: 45%; relative cell growth (RCG) ([9]; 3-h exposure with S9-mix, 10 μg/mL): 130%; relative cell growth (RCG) ([9]; 3-h exposure with S9-mix, 20 μg/mL): 97%; relative cell growth (RCG) ([9]; 3-h exposure with S9-mix, 40 μg/mL): 84%; relative cell growth (RCG) ([9]; 3-h exposure with S9-mix, 80 μg/mL): 60%; relative cell growth (RCG) ([9]; 3-h exposure with S9-mix, 160 μg/mL): 11%; relative cell growth (RCG) (test vs. solvent control) ([9]; 35 μg/mL): 108%; relative mitotic index (RMI) (test vs. solvent control) ([9]; 35 μg/mL): 102%; relative cell growth (RCG) (test vs. solvent control) ([9]; 58 μg/mL): 93%; relative mitotic index (RMI) (test vs. solvent control) ([9]; 58 μg/mL): 88%; relative cell growth (RCG) (test vs. solvent control) ([9]; 97 μg/mL): 98%; relative mitotic index (RMI) (test vs. solvent control) ([9]; 97 μg/mL): 110%; relative cell growth (RCG) (test vs. solvent control) ([9]; 160 μg/mL): 60%; relative mitotic index (RMI) (test vs. solvent control) ([9]; 160 μg/mL): 48%; relative cell growth (RCG) (test vs. solvent control) ([9]; 270 μg/mL): 18%; relative cell growth (RCG) [9, 21]: 100%; relative mitotic index (RMI) [9, 21]: 106%; relative cell growth (RCG) [9, 22]: 97%; relative mitotic index (RMI) [9, 22]: 82%; relative cell growth (RCG) [9, 23]: 60%; relative mitotic index (RMI) [9, 23]: 57%; relative cell growth (RCG) [9, 24]: 56%; relative mitotic index (RMI) [9, 24]: 0%; relative cell growth (RCG) ([9]; 20-h exposure without S9, 180 μg/mL): 19%; percentage remaining ([10]; aqueous citric buffer pH 2.8): 90.1%; percentage remaining ([10]; aqueous citric buffer pH 4.0): 97.2%; percentage remaining ([10]; phosphoric acid buffer pH 7.1): 83.5%; time-dependent inhibition of CYP2C19 (CYP2C19 [11]): No evidence of time‐dependent CYP inhibition; skin sensitisation potential, DPRA [12]: may exhibit a skin sensitisation potential; skin sensitisation, HRIPT result (humans): negative result; skin sensitisation potential, KeratinoSens Assay [13]: may exhibit a skin sensitisation potential; Dry powder stability [14]: stable; CYP2C19 inhibition (CYP2C19 [15]): significant inhibition

What does the source list for `Cl.c1csc(CNc2cc[nH]n2)c1` [S1140, N‐(Thiophen‐2‐ylmethyl)‐1H‐pyrazol‐3‐amine, hydrochloride salt]?
Bacterial reverse mutation result [16]: did not show mutagenicity; Bacterial reverse mutation result ([16]; hydrochloride salt (M179)): Negative ^a; precipitate / background lawn toxicity ([16]; two studies): Neither precipitate nor background lawn toxicity was observed in the two studies performed; Chromosome aberration result (structural aberrations) ([17]; hydrochloride salt (M179)): Positive ^e; Chromosome aberration result (structural aberrations) [17]: induced chromosomal aberrations; structural chromosomal aberrations ([17]; 4 + 16 h treatment in the presence of S9-mix, 100-1,840 μg/mL): No statistically significant or concentration‐related increases in structural chromosomal aberrations; polyploidy ([17]; any of the treatment conditions): No statistically significant or concentration‐related increases in polyploidy

For `COS(C)(=O)=O` [MMS, methyl methanesulfonate, reference compound], which “frequency of MNPCEs, positive control” value ([3]; positive control, 40 mg/kg bw per day on days 2 and 3, ref BioReliance (2014)) is on record?
Its value is “statistically significant increases”.
